In brackets after ≈: the same amount, converted by molar mass. Activity calls are given as the source filed them. No cut-off for these calls is given here.
How the values were obtained:
Human alphaherpesvirus 2 [1] = assay: Minimum effective dose against herpes simplex virus-2 (HSV-2) by oral administration in female mice.; format: functional, organism-based
Summary of the method: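 Swiss female ICR mice (13–15 g) infected intravaginally with HSV-2 (Curtis) at a dose set for 80% mortality. Compound suspended in 1% gum tragacanth/2% Tween 80, given intragastrically at serial 2-fold doses, 20 mice per dose, 2 h before infection then twice daily for 5 d. Mortality followed 14 d; MED = lowest dose with survival differing from placebo (Mantel-Cox, Breslow).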

Human alphaherpesvirus 2 [2] = assay: In vivo maximum tolerated dose against herpes simplex virus-2 (HSV-2) by oral administration in female mice; format: functional
Human alphaherpesvirus 2 [3] = assay: (§1) In vitro minimum inhibitory concentration against herpes simplex virus-2 (HSV-2) by plaque-reduction assay in vero cells; format: functional
Human alphaherpesvirus 2 [4] = assay: In vitro maximum tolerated level against herpes simplex virus-2 (HSV-2) by plaque-reduction assay in vero cells; format: functional
Human alphaherpesvirus 2 [5] = assay: as §1; format: functional, organism-based
Summary of the method: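 Vero monolayers (2 days old, confluent; Hank's MEM + 5% inactivated FCS, 37 °C, 2% CO2) infected with ~80 PFU; after 1-h adsorption, overlay of M199/5% FCS with 1:150 human immune serum globulin plus serial 2-fold compound dilutions (1:200 from DMSO). 3 d incubation, glutaraldehyde fix, crystal violet stain, plaque count. MIC = lowest concentration giving 50% plaque reduction; mean of ≥2 experiments.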

Row | Structure (SMILES) | MED (Human alphaherpesvirus 2 [1]) | MTD (Human alphaherpesvirus 2 [2]) | MIC (Human alphaherpesvirus 2 [3]) | MTL (Human alphaherpesvirus 2 [4]) | MIC (Human alphaherpesvirus 2 [5])
1 | NC(=O)c1cn(Cc2ccc(Cl)c(Cl)c2)c2cc(-c3ccncc3)ccc2c1=O | inactive | >100 mg/kg | 1.7 µg/mL (≈ 4.01 µM) | >100 µg/mL | 
2 | CCn1c(N)c(C(N)=O)c(=O)c2ccc(-c3ccncc3)cc21 |  | >100 mg/kg | 9 µg/mL (≈ 29.2 µM) | >12.5 µg/mL | 
3 | Cc1cc(-c2ccc3c(=O)c(C(N)=O)cn(-c4ccc(F)cc4)c3c2)on1 | inactive | >200 mg/kg | 0.26 µg/mL (≈ 0.716 µM) | >100 µg/mL | 
4 | CCn1cc(C(N)=O)c(=O)c2ccc(Cl)cc21 |  |  |  | >100 µg/mL | inactive
5 | CCn1cc(C(N)=O)c(=O)c2ccc(-c3ccccc3)cc21 |  |  |  | 50 µg/mL | inactive
6 | CCCCn1cc(C(N)=O)c(=O)c2ccc(-c3ccncc3)cc21 | inactive | 50 mg/kg | 5.2 µg/mL (≈ 16.2 µM) | 6.25 µg/mL | 
7 | CCn1cc(C(N)=O)c(=O)c2ccccc21 |  |  |  | 50 µg/mL | inactive
8 | COc1ccc(-n2cc(C(N)=O)c(=O)c3ccc(-c4ccncc4)cc32)cc1 | inactive | 50 mg/kg | 1.3 µg/mL (≈ 3.5 µM) | >25 µg/mL | 
9 | C=CCn1cc(C(N)=O)c(=O)c2ccc(-c3ccncc3)cc21 | inactive | <50 mg/kg | 2.9 µg/mL (≈ 9.5 µM) | 6.25 µg/mL | 
10 | CCn1cc(C(=O)NCCN(C)C)c(=O)c2ccc(-c3ccncc3)cc21 |  |  |  | >100 µg/mL | inactive
11 | NC(=O)c1c(O)c2ccc(-c3ccncc3)cc2n(-c2ccc(F)cc2)c1=O |  |  | 11 µg/mL (≈ 29.3 µM) | >100 µg/mL | 
12 | NC(=O)c1cn(-c2ccc(F)cc2F)c2cc(-c3ccncc3)ccc2c1=O | inactive | <25 mg/kg | 2.2 µg/mL (≈ 5.83 µM) | 3.1 µg/mL | 
13 | CC(C)(C)c1ccc(-n2cc(C(N)=O)c(=O)c3ccc(-c4ccncc4)cc32)cc1 |  |  |  | >25 µg/mL | inactive
14 | NC(=O)c1cn(-c2ccc(C(F)(F)F)cc2)c2cc(-c3ccncc3)ccc2c1=O | inactive | 50 mg/kg | 1 µg/mL (≈ 2.44 µM) | >100 µg/mL | 
15 | CCn1cc(C(N)=O)c(=O)c2ccc(N3CCN(C)CC3)cc21 |  |  |  | 50 µg/mL | inactive
16 | CCn1cc(C(N)=O)c(=O)c2ccc(-c3cc(C)no3)cc21 | inactive | >200 mg/kg | 12 µg/mL (≈ 40.4 µM) | >100 µg/mL | 
17 | CCn1cc(C(N)=O)c(=O)c2ccc(-c3ccc(N)cc3)cc21 |  |  |  | 6.25 µg/mL | inactive
18 | CCn1cc(C2=NCCN2)c(=O)c2ccc(-c3ccncc3)cc21 |  |  |  | >100 µg/mL | inactive
19 | NC(=O)c1cn(-c2ccc(F)cc2)c2cc(Br)ccc2c1=O |  |  |  | 6.25 µg/mL | inactive
20 | Cc1ccc(-n2cc(C(N)=O)c(=O)c3ccc(-c4ccncc4)cc32)cc1C | inactive | >200 mg/kg | 1 µg/mL (≈ 2.71 µM) | >100 µg/mL | 
21 | CCn1cc(C(=O)NCCN)c(=O)c2ccc(-c3ccncc3)cc21 |  |  |  | >100 µg/mL | inactive
22 | NC(=O)c1cn(-c2ccc(F)cc2)c2cc(Cl)ccc2c1=O |  |  |  | >12.5 µg/mL | inactive
23 | Oc1nc2c(O)c3ccc(-c4ccncc4)cc3n(-c3ccc(F)cc3)c-2n1 |  |  |  | >100 µg/mL | 
24 | CCn1cc(C(=O)N(C)C)c(=O)c2ccc(-c3ccncc3)cc21 |  |  |  | >100 µg/mL | inactive
25 | CCCn1cc(C(N)=O)c(=O)c2ccc(-c3ccncc3)cc21 |  |  |  | 6.25 µg/mL | inactive

Row | Structure (SMILES) | MED (Human alphaherpesvirus 2 [1]) | MTD (Human alphaherpesvirus 2 [2]) | MIC (Human alphaherpesvirus 2 [3]) | MTL (Human alphaherpesvirus 2 [4]) | MIC (Human alphaherpesvirus 2 [5])
26 | CCn1c(C)c(C(N)=O)c(=O)c2ccc(-c3ccncc3)cc21 |  |  |  | 50 µg/mL | inactive
27 | CCC(=O)c1c(O)c2ccc(-c3ccncc3)cc2n(-c2ccc(F)cc2)c1=O |  |  | > 100 µg/mL |  | 
28 | Cc1cc(-c2ccc3c(=O)c(C(N)=O)cn(-c4ccc(F)cc4)c3c2)sn1 | inactive | >100 mg/kg | 0.25 µg/mL (≈ 0.659 µM) | >100 µg/mL | 
29 | NC(=O)c1cn(C2CC2)c2cc(-c3ccncc3)ccc2c1=O | inactive | 25 mg/kg | 4 µg/mL (≈ 13.1 µM) | 25 µg/mL | 
30 | CCn1cc(C(N)=O)c(=O)c2ccc(-c3cnc(C)s3)cc21 |  |  |  | >100 µg/mL | inactive
31 | CCn1cc(C(N)=O)c(=O)c2ccc(-c3ccno3)cc21 | inactive | >200 mg/kg | 5 µg/mL (≈ 17.6 µM) | 12.5 µg/mL | 
32 | CCCCCn1cc(C(N)=O)c(=O)c2ccc(-c3ccncc3)cc21 | inactive | 50 mg/kg | 4.8 µg/mL (≈ 14.3 µM) | 6.25 µg/mL | 
33 | CCn1cc(C(N)=O)c(=O)c2ccc(-n3ccnc3)cc21 |  |  |  | 50 µg/mL | inactive
34 | CCn1cc(C#N)c(=O)c2ccc(-c3ccncc3)cc21 |  |  |  | 100 µg/mL | inactive
35 | NC(=O)c1cn(-c2ccc(F)cc2)c2cc(-c3ccccc3)ccc2c1=O | inactive | >200 mg/kg | 0.82 µg/mL (≈ 2.29 µM) | 12.5 µg/mL | 
36 | NC(=O)c1cn(CCO)c2cc(-c3ccncc3)ccc2c1=O |  |  |  | 50 µg/mL | inactive
37 | CCn1cc(C(=O)O)c(=O)c2ccc(-c3ccncc3)cc21 [ROSOXACIN] |  |  |  | >200 µg/mL | inactive
38 | NC(=O)c1csc2cc(-c3ccncc3)ccc2c1=O |  |  |  | >100 µg/mL | inactive
39 | CCn1cc(C(N)=O)c(=O)c2ccc(-c3ccc([N+](=O)[O-])cc3)cc21 |  |  |  | >100 µg/mL | inactive
40 | CCn1cc(C(N)=O)c(=O)c2ccc(I)cc21 |  |  |  | >100 µg/mL | inactive
41 | CCn1cc(C(N)=O)c(=O)c2ccc(-c3ccccn3)cc21 | inactive | 100 mg/kg | 14 µg/mL (≈ 47.7 µM) | 25 µg/mL | 
42 | NC(=O)c1cnc2cc(-c3ccncc3)ccc2c1O |  |  |  | 12.5 µg/mL | inactive
43 | CCn1cc(C(N)=O)c(=O)c2ccc(F)cc21 |  |  |  | 50 µg/mL | inactive
44 | CCn1cc(C(N)=O)c(=O)c2ccc(-c3c(C)cncc3C)cc21 | inactive | 25 mg/kg | 9.9 µg/mL (≈ 30.8 µM) | 12.5 µg/mL | 
45 | Cn1cc(C(N)=O)c(=O)c2ccc(-c3ccncc3)cc21 | inactive | 25 mg/kg | 4.6 µg/mL (≈ 16.5 µM) | >25 µg/mL | 
46 | CCn1cc(C(=O)NCCO)c(=O)c2ccc(-c3ccncc3)cc21 |  |  |  | 25 µg/mL | inactive
47 | NC(=O)c1c(O)c2ccc(-c3ccncc3)cc2n2c1nc1ccccc12 |  |  |  | 0.4 µg/mL | 
48 | CCn1cc(C(N)=O)c(=O)c2ccc(-c3cccnc3)cc21 | inactive | 100 mg/kg | 12 µg/mL (≈ 40.9 µM) | 50 µg/mL | 
49 | CCn1cc(C2=NCCO2)c(=O)c2ccc(-c3ccncc3)cc21 |  |  |  | 12.5 µg/mL | inactive
50 | CCn1cc(C(=O)NOC)c(=O)c2ccc(-c3ccncc3)cc21 |  |  |  | 25 µg/mL | inactive

Reference: ChEMBL document CHEMBL1127020, “3-Quinolinecarboxamides. A series of novel orally-active antiherpetic agents” (1993)
